pEC50: −log10 of the molar value. Active and inactive are the calls of the source. The calls are words filed in the database; no cut-off is given here.
Columns and labels:
[1] = Induction of osteoblast differentiation in mouse calvarial cells assessed as compound concentration required for maximum increase in ALP activity using PNPP as substrate after 48 hrs; assay type: functional, Calvarial cell
[2] = Induction of osteoblast differentiation in mouse calvarial cells assessed as increase in ALP activity using PNPP as substrate after 48 hrs; assay type: functional, cell-based; details: Calvarial cell
Calvarial cell = assay: Induction of mineralization in mouse calvarial cells assessed as calcium nodule formation at Emax incubated for 12 days by alizarin red-S staining based spectrophotometric method; assay type: functional
Summary of the method: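 Primary mouse calvarial osteoblasts treated with or without compound for 12 days, fixed in 4% formaldehyde, stained with alizarin red-S, and the stain extracted and quantified by the acetic acid method.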

Structure (SMILES) | Concentration giving maximal ALP increase [1] [pM] | pEC50 [2] | Activity (Calvarial cell)
COc1cc2oc(=O)cc(-c3ccccc3)c2cc1OCCCCCN1CCCCC1 | 1 | 7.97 | Active
COc1cc2oc(=O)cc(-c3ccccc3)c2cc1OCCCCCBr | 10000 | 8.24 | Active
COc1cc2oc(=O)cc(-c3ccccc3)c2cc1OC(=O)c1ccc(Br)cc1 | 1e+06 | 9.10 | 
COc1cc2oc(=O)cc(-c3ccccc3)c2cc1OCCCBr | 100 | 8.23 | Active
COc1cc2oc(=O)cc(-c3ccccc3)c2cc1OCCN1CCOCC1 | 1 | 7.93 | Active
COc1cc2oc(=O)cc(-c3ccccc3)c2cc1OCCCN1CCN(C)CC1 | 100 | 8.03 | 
COc1cc2oc(=O)cc(-c3ccccc3)c2cc1OC(=O)Cc1cccs1 | 10000 | 8.13 | 
COc1cc2oc(=O)cc(-c3ccccc3)c2cc1OCCCN1CCCCC1 | 1 | 8.12 | Active
COc1cc2oc(=O)cc(-c3ccccc3)c2cc1OCCCCCN1CCOCC1 | 10000 | 6.05 | Active
C/C=C(\C)C(=O)Oc1cc2c(-c3ccccc3)cc(=O)oc2cc1OC | 1e+06 | 8.96 | 
CCN1CCN(CCCOc2cc3c(-c4ccccc4)cc(=O)oc3cc2OC)CC1 | 10000 | 7.55 | 
CCN1CCN(CCCCCOc2cc3c(-c4ccccc4)cc(=O)oc3cc2OC)CC1 |  | 4.91 | 
CCN1CCN(CCOc2cc3c(-c4ccccc4)cc(=O)oc3cc2OC)CC1 | 1 | 7.87 | Active
COc1cc2oc(=O)cc(-c3ccccc3)c2cc1OCCCl | 1 | 7.71 | 
COc1cc2oc(=O)cc(-c3ccccc3)c2cc1OCCN1CCN(C)CC1 | 1 | 7.83 | Active
